Calls of active or inactive are those of the source. The calls are words filed in the database; no cut-off is given here.
Legend:
[1] = tested on: SJ-G2; assay: Cytotoxicity against human SJ-G2 cells assessed as growth inhibition at 25 uM measured after 72 hrs by MTT assay; format: functional, cell-based
Outline: (§1)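 Log-phase cells were plated in duplicate at 2500–4000 cells/well in DMEM with 10% FBS, glutamine and antibiotics, at 37 °C under 5% CO2. Drug was added 24 h after plating from a 40 mM DMSO stock, to a final 25 μM. After 72 h exposure, MTT was read at 540 nm and % growth inhibition was calculated, with 100% meaning total growth inhibition.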

[2] = tested on: MIA; assay: (§2) Cytotoxicity against human MIA cells assessed as growth inhibition at 25 uM measured after 72 hrs by MTT assay; format: functional; outline: as §1
[3] = (§3) Cytotoxicity against human BE(2)-C cells assessed as growth inhibition at 25 uM measured after 72 hrs by MTT assay; format: functional; details: read-out: GI; outline: as §1
[4] = tested on: A-431; assay: Cytotoxicity against human A431 cells assessed as growth inhibition at 25 uM measured after 72 hrs by MTT assay; format: functional, cell-based; outline: as §1
[5] = tested on: DU-145; assay: Cytotoxicity against human DU145 cells assessed as growth inhibition at 25 uM measured after 72 hrs by MTT assay; format: functional, cell-based; outline: as §1
[6] = tested on: A2780; assay: Cytotoxicity against human A2780 cells assessed as growth inhibition at 25 uM measured after 72 hrs by MTT assay; format: functional; outline: as §1
[7] = tested on: NCI-H460; assay: Cytotoxicity against human H460 cells assessed as growth inhibition at 25 uM measured after 72 hrs by MTT assay; format: functional, cell-based; outline: as §1
[8] = tested on: SW480; assay: Cytotoxicity against human SW480 cells assessed as growth inhibition at 25 uM measured after 72 hrs by MTT assay; format: functional; outline: as §1
[9] = tested on: MCF7; assay: Cytotoxicity against human MCF7 cells assessed as growth inhibition at 25 uM measured after 72 hrs by MTT assay; format: functional; details: for inhibition of growth at 25 µM: MCF7, 72 h, read-out: GI; outline: as §1
[10] = tested on: HT-29; assay: Cytotoxicity against human HT-29 cells assessed as growth inhibition at 25 uM measured after 72 hrs by MTT assay; format: functional, cell-based; outline: as §1
[11] = tested on: SMA; assay: Cytotoxicity against mouse SMA cells assessed as growth inhibition at 25 uM measured after 72 hrs by MTT assay
[12] = as §2; format: functional; details: read-out: GI; outline: as §1
[13] = tested on: BE(2)-C; assay: as §3; format: functional; outline: as §1

| SMILES | growth inhibition (GI) [1] | growth inhibition (GI) [2] | inhibition of growth at 25 µM [3] | growth inhibition (GI) [4] | growth inhibition (GI) [5] | growth inhibition (GI) [6] | growth inhibition (GI) [7] | inhibition of growth at 25 µM ([8]; SW480, 72 h, read-out: GI) | inhibition of growth at 25 µM [9] | growth inhibition (GI) [10] | growth inhibition (GI) [11] | inhibition of growth at 25 µM [12] | growth inhibition (GI) [13] | growth inhibition (GI) [8] | growth inhibition (GI) [9] |
| --- | --- | --- | --- | --- | --- | --- | --- | --- | --- | --- | --- | --- | --- | --- | --- |
| N#C/C(=C\c1c[nH]c2ccccc12)C(=O)c1ccc[nH]1 | inactive | inactive | 49% | inactive | inactive | inactive | inactive | 43% | 56% | inactive | inactive |  |  |  |  |
| COc1ccc(CNC(=O)/C(C#N)=C/c2cc3ccccc3o2)cc1 | inactive |  |  | inactive | inactive | inactive | inactive |  | 40% | inactive | inactive | 34% | inactive | inactive |  |
| COc1ccc(CNC(=O)/C(C#N)=C/c2ccc(CO)o2)cc1 | inactive | inactive |  | inactive | inactive | inactive | inactive |  |  | inactive | inactive |  | inactive | inactive | inactive |
| Cc1ccc(/C=C(\C#N)C(=O)NCc2ccc(Cl)c(Cl)c2)cc1 | inactive | inactive |  | inactive | inactive | inactive | inactive |  |  | inactive | inactive |  | inactive | inactive | inactive |
| N#C/C(=C\c1ccc(O)cc1)C(=O)c1c[nH]c2ccccc12 | inactive | inactive |  | inactive | inactive | inactive | inactive |  |  | inactive | inactive |  | inactive | inactive | inactive |
| COc1ccc(/C=C(\C#N)C(=O)NCc2ccc(OC)cc2)cc1 | inactive | inactive |  | inactive | inactive | inactive | inactive |  |  | inactive | inactive |  | inactive | inactive | inactive |
| N#C/C(=C\c1ccc([N+](=O)[O-])cc1)C(=O)c1ccc[nH]1 | inactive | inactive |  | inactive | inactive | inactive | inactive |  |  | inactive | inactive |  | inactive | inactive | inactive |
